# Screening results: PubChem, several laboratories
# The list is not random: actives were taken first. Their share in the collection is about 4.4%.
# Tb MetRS inh: Trypanosoma brucei MetRS inhibition. purified T. brucei MetRS, ATP depletion, Kinase-Glo luminescence. inhibition, % at 11.9 µM. hit rate 0.4% among 360,000;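 active means inhibition above a per-plate cutoff of the control wells' mean inhibition plus 3 SD, cut at about 5.5% in these data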;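 further: 0% = DMSO wells median and 100% = median of wells with control inhibitor compound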
#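 System: purified T. brucei MetRS enzyme / Detection: Kinase-Glo luciferase luminescence reporting remaining unconsumed ATP / Medium: HEPES buffer with MgCl2, KCl, DTT, spermine, BSA, pyrophosphatase / Replication: singlicate, one well per compound / Evaluation: percent inhibition relative to median high and low control wells / Schedule: 2 h aminoacylation at 25 °C after 15 min preincubation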
# MsrA act: activators of bovine methionine sulfoxide reductase A; activation, % at 10.6 µM; hit rate 0.3% among 360,000; purified bovine MsrA, absorbance read-out; in the data active means activation above about 7.5%;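 further: 0% = vehicle and 100% = reference activator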
# m5-HT2A agonist: agonists of mouse serotonin 5-HT2A receptor (HTR2A). P35363. CHO-K1 mHTR2A beta-arrestin complementation, luminescence; percent of 30 µM serotonin response. activation, % at 7.6 µM. hit rate 0.66% among 360,000;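 active means activation above a run cutoff, the mean activation of all tested compounds plus 3 SD, cut at about 14% in these data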;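 further: 0% = plate median of compound wells and 100% = 30 µM serotonin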
# Target sequence (P35363 whole entry, looked up): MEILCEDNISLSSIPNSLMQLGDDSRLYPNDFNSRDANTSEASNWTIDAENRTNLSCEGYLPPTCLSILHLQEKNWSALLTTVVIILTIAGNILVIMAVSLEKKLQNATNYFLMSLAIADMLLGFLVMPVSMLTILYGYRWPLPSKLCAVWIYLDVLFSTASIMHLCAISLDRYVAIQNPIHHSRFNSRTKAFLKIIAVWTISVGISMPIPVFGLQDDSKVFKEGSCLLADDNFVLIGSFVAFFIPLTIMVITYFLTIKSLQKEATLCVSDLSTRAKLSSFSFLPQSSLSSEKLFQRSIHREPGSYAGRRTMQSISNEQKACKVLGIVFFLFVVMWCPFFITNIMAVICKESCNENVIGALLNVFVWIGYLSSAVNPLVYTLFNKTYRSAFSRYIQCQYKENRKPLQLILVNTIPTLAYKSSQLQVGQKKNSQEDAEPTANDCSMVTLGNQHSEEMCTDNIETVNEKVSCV
# AI-2 QS mod: Vibrio harveyi AI-2 quorum sensing modulation; Vibrio harveyi JMH597 AI-2 luminescence/OD600 ratio, 9 h; active compounds read low; strain lacks LuxN and CqsS sensors; 0 = neutral-control median; activity change, % at 7.5 µM; hit rate 0.4% among 300,000; AID 2094; in the data active means activity change below about -75%, passing the limit was not always enough;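 further: luminescence divided by OD600 gain over 9 h not by final OD600 alone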
# AHR act: human AHR activation; activation, % at 5 µM; hit rate 2.5% among 320,000; AID 2796; P35869; AHR-responsive luciferase reporter cells, luminescence; in the data active means activation above about 47%;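 further: 0% = vehicle wells and 100% = reference agonist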
# MsrA inh: inhibits bovine methionine sulfoxide reductase A. AID 651718. hit rate 0.75% among 360,000. purified bovine MsrA, absorbance read-out. inhibition, % at 15.5 µM; in the data active means inhibition above about 4.5%;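 further: 0% = vehicle wells with enzyme and 100% = reference inhibitor wells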
# Numbers without * were called inactive; / = no result shown.
SMILES,Tb MetRS inh,MsrA act,m5-HT2A agonist,AI-2 QS mod,AHR act,MsrA inh
O=C(CC1SCCNC1=O)NCc1ccccc1 (centres undefined),-0.2,0.0,-0.7,/,/,-0.9
COc1ccccc1C1CC(=O)Nc2cc(C)c(C)cc21 (centres undefined),-0.3,-1.4,4.7,5.7,22.5,0.4
O=C(NCc1ccccc1)[C@H]1CCCN1C(=O)[C@H]1CCCN1C(=O)c1ccc(Cl)cc1,/,/,/,/,/,0.7
COC(=O)c1ccccc1NC(=O)c1c(Br)cnn1C,-0.8,1.9,-0.9,11.8,2.7,-0.2
C[C@H](O)[C@@H]1CN2CCc3ccc(-c4ccc5c(c4)OCO5)cc3[C@@H]2C[C@@H]1N(C)C(=O)c1ccco1,/,/,/,/,/,-0.7
CCCCCC(=O)Nc1nc(C)c(-c2csc(Nc3ccccc3OCC)n2)s1,-0.2,-1.2,-3.3,11.0,67.1*,0.3
Cc1ccc(OCC(=O)N/N=C\c2c(C)n(C)c3ccccc23)c([N+](=O)[O-])c1,-0.4,-9.3,3.1,4.6,60.5*,/
COc1cc(OC)cc(-c2nc(-c3ccc(Br)cc3)no2)c1,-1.3,0.4,2.9,13.4,4.9,-1.0
CCn1cc(/C=C(\NC(=O)c2cc(OC)c(OC)c(OC)c2)C(=O)NCCCN2CCOCC2)c2ccccc21,-0.1,-2.1,-6.6,-1.5,1.5,1.8
S=c1[nH]c(-c2ccccc2)cn1/N=C/c1cccc2ccccc12,0.3,-1.3,-3.6,32.1,99.0*,-0.1
COc1ccc(CNCc2c(F)cccc2F)cc1OC,-0.1,0.7,-0.3,8.7,/,1.2
NC(=O)COc1c(-c2ccco2)oc2ccccc2c1=O,-1.7,-8.3,4.5,14.1,7.2,4.6*
COc1ccccc1N=C1NC(=O)/C(=C/c2ccc(N(C)C)cc2)S1,0.1,-5.2,2.0,37.0,65.4*,2.2
Cn1c(NCc2c[nH]c3ccccc23)nc2ccccc21,3.5,-1.4,-0.2,3.3,74.5*,0.0
Cc1cccc(OCC(=O)N/N=C\c2cn(C)c3ccccc23)c1,0.1,-0.2,-1.9,48.0,72.3*,2.9
O=C(COc1ccccc1)N/N=C/c1ccc([N+](=O)[O-])o1,-0.7,-1.1,-1.5,-20.4,0.7,4.2
COc1ccc(Nc2nc(N)nc(CSc3n[nH]c(-c4ccccc4)n3)n2)cc1,-0.7,-12.0,-1.7,27.3,48.6*,-1.1
FC(F)(F)c1cccc(NC(=S)N2CCN(c3cccc(C(F)(F)F)c3)CC2)c1,-0.3,-6.7,15.1*,14.2,-1.7,-0.3
Cc1cc(OCC(=O)Nc2cccnc2)c2c(C)c(C)c(=O)oc2c1,0.2,-4.6,-4.4,12.6,78.2*,-0.2
Cc1sc(NC(=O)c2ccc(Br)s2)c(C(N)=O)c1C,-1.1,-5.2,2.5,-4.2,58.6*,1.3
CC(=O)Nc1ccc(NC(=O)C(C)OC(=O)CSCc2cccc(Cl)c2)cc1 (centres undefined),-0.4,-0.7,0.6,6.3,-2.9,-0.9
CCOc1cc(/C=N/O)ccc1OCc1ccc(F)cc1,0.2,-7.4,-1.9,-2.1,27.4,-0.2
CC(C)c1ccc(NS(=O)(=O)c2ccc3c(c2)NC(=O)CO3)cc1,0.1,-1.3,7.7,-84.8*,-0.1,1.1
O=C(CNCc1ccccn1)Nc1ccc([N+](=O)[O-])cc1C(=O)Nc1ccccc1F,0.3,-2.0,-2.7,8.8,74.8*,1.9
N#C/C(=C\c1ccccc1[N+](=O)[O-])c1nc(C2CC2)cs1,-0.2,-7.6,-3.5,13.2,105.6*,1.6
SMILES,Tb MetRS inh,MsrA act,m5-HT2A agonist,AI-2 QS mod,AHR act,MsrA inh
CCOCCc1nnc(NC(=O)c2cccs2)s1,-0.3,-11.6,-0.4,17.2,74.0*,3.2
Cc1cc2nc(N)sc2cc1[N+](=O)[O-],0.3,-2.4,0.6,12.1,0.9,5.2*
CN(C)C(CNC(=O)CCNS(=O)(=O)c1ccccc1C(F)(F)F)c1ccccc1 (centres undefined),-0.4,-6.5,-4.0,/,-0.4,0.1
CC1(c2nc3ccccc3[nH]2)CCC(=O)N1Cc1ccc(F)cc1 (centres undefined),-0.2,-4.0,0.8,/,/,-1.2
COc1ccc(-c2nc(N/N=C(\C)c3ccc(O)cc3)c3ccccc3n2)cc1,0.0,-2.8,-3.9,11.8,49.1*,2.8
Cc1cc(SCC(=O)c2cc3ccccc3o2)nc2ccccc12,1.0,-0.7,-2.6,21.5,51.6*,1.0
CCn1c2ccccc2c2cc(NC(=O)CCCN3C(=O)CCC3=O)ccc21,-0.4,-0.7,-1.0,22.7,67.3*,-0.5
COc1cccc(NC(=O)COC(=O)c2sccc2C)c1,-0.3,-1.4,-2.4,/,-0.2,1.6
NC(=S)N=Nc1c(O)n(CCCl)c2ccccc12,0.2,-2.0,2.3,20.7,-0.7,4.6*
Cc1cc(-n2c(SCC(=O)NCCC3=CCCCC3)nc3n[nH]c(C)c3c2=N)ccc1Cl,-0.4,-3.4,2.2,22.5,53.2*,0.0
COc1ccc(-c2cc(C(=O)Nc3ccc(C(N)=O)cc3)c3ccccc3n2)cc1OC,0.1,-4.8,1.4,11.0,52.1*,0.8
Cc1ccccc1N(CC(=O)Nc1ccc(F)cc1)S(C)(=O)=O,0.0,-9.5,1.5,11.0,68.7*,-0.7
Cc1ccc(/C(C#N)=C\c2cn(C)c3ccccc23)cc1,/,/,/,/,75.5*,/
COc1ccc(NC(C)c2ccccc2)cc1 (centres undefined),-0.3,-1.2,1.4,22.4,/,1.4
O=C(Nc1ccc(N2CCCCCC2)cc1)c1ccc[nH]1,-0.1,-1.5,-4.8,/,4.4,1.1
COc1ccc(NCCC(O)c2ccc(Cl)cc2)cc1 (centres undefined),0.9,-3.0,3.0,27.6,4.2,-0.7
CCCOc1c(Br)cc(C(=O)NCC)cc1OC,-0.6,-3.9,-3.6,22.7,79.0*,-1.8
C[C@H](CO)N1C[C@H](C)[C@@H](CN(C)C(=O)CCC(F)(F)F)OCc2cn(nn2)CCCC1=O,/,/,/,/,/,-0.1
CCOc1ccc(CC2S/C(=N/N=C/c3ccco3)NC2=O)cc1 (centres undefined),-0.1,-3.5,2.7,11.7,1.8,3.9
CC(NC(=O)COC(=O)c1c[nH]c2ccccc12)c1ccccc1 (centres undefined),0.1,-12.5,1.3,/,55.9*,1.1
O=C(Nc1ccc(Cl)cn1)c1cccc2c(Br)cccc12,-0.1,-2.1,-4.6,-0.1,74.1*,0.1
Cc1nc(N)sc1C(=O)N/N=C/c1ccccc1[N+](=O)[O-],-1.5,-18.1,1.6,16.5,57.5*,2.7
CC(C)(C)c1cc(NC(=O)Nc2ccccc2)no1,0.8,8.2*,5.8,-42.4,8.6,-0.6
CC(C)(C)c1cc2nc(NCCOc3ccccc3)ccn2n1,-0.2,-5.1,0.1,/,/,1.4
O=C(Cc1cccc(NC(=O)C2CCCN(C(=O)C3CCCC3)C2)c1)Nc1cccc(C(=O)N2CCCCC2)c1 (centres undefined),-0.1,-4.0,-2.1,/,/,-0.6
Cn1cnc([N+](=O)[O-])c1Sc1nnc(-c2ccccc2)c(-c2ccccc2)n1,/,/,/,/,/,1.2
O=C(NC(=S)Nc1ccc2c(c1)OCCO2)c1ccccc1F,0.2,1.1,-1.6,13.1,58.3*,0.4
O=S1(=O)CCC(N(N=Cc2ccco2)c2ccccc2)C1 (centres undefined),/,/,/,/,/,0.8
